# Assay results reported in ChEMBL document CHEMBL4689842, “EUbOPEN Chemogenomics Library wave 1” (2021).
# “And” between values parts separate entries of the source, which are not always exact repeats. Equal entries are not always repeated.
# Assays:
# Format in all cases: toxicity, cell-based
# HEK-293T [1] = assay: Multiplex assay against HEK293T; conditions: human;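 for Population Tubulin-Different-Phenotype (%): share of the cells with healthy nuclei that show this phenotype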
# Procedure, shortened: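 Values for tubulin, mitochondrial-mass and membrane-permeability phenotypes are per cents of cells with healthy nuclei. These cells were identified by CellPathfinder machine-learning gating of live cells that had been stained at seeding with Hoechst33342, BioTracker Green Microtubule Cytoskeleton Dye, MitoTracker Red and Annexin V Alexa Fluor 680 and imaged on a CQ1 microscope at 37°C and 5% CO2 after compound addition. The gating first set Hoechst high-intensity objects apart from normal cells, then split normal cells into healthy, pyknosed or fragmented nuclei, and pyknosed cells into mitotic or apoptotic.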
# Fibroblast = assay: Incucyte cell viability with human fibroblast; conditions: 10 µM, compound concentration 10 uM; note: filed as whole numbers so only -1 and 0 and 1 occur
# HEK-293T [2] = assay: Incucyte cell viability with HEK293T; conditions: human, 10 µM, compound concentration 10 uM; note: filed as whole numbers so only -1 and 0 and 1 occur
# [3] = 12 h, 1 µM, compound concentration 1 uM, replicate 1
# [4] = 12 h, 1 µM, compound concentration 1 uM, replicate 2
# [5] = 12 h, 10 µM, compound concentration 10 uM, replicate 1
# [6] = 12 h, 10 µM, compound concentration 10 uM, replicate 2
# [7] = 24 h, 1 µM, compound concentration 1 uM, replicate 1
# [8] = 24 h, 1 µM, compound concentration 1 uM, replicate 2
# [9] = 24 h, 10 µM, compound concentration 10 uM, replicate 1
# [10] = 24 h, 10 µM, compound concentration 10 uM, replicate 2
# [11] = 48 h, 10 µM, compound concentration 10 uM, replicate 1
# [12] = 48 h, 10 µM, compound concentration 10 uM, replicate 2
# [13] = 0 h, replicate number 1, timepoint 0 hours
# [14] = 12 h, replicate number 1, timepoint 12 hours
# [15] = 18 h, replicate number 1, timepoint 18 hours
# [16] = 24 h, replicate number 1, timepoint 24 hours
smiles,measurement,setting,value
CC(C)Oc1ccc(C(=O)N[C@H](CNC(=O)CN(C)C)Cc2ccc(-c3cn4cccc([C@H](C)O)c4n3)cc2)cc1Cl [GSK-923295A],Population Apoptotic (%),HEK-293T [1]; [3],15%
same,Population Fragmented Nuclei (%),HEK-293T [1]; [3],9%
same,Population Healthy Nuclei (%),HEK-293T [1]; [3],61%
same,Population Hoechst High Intensity Objects (%),HEK-293T [1]; [3],8%
same,Population Membrane Permeable-Phenotype (%),HEK-293T [1]; [3],6%
same,Population Mitochondria Different-Phenotype (%),HEK-293T [1]; [3],10%
same,Population Mitotic Cells (%),HEK-293T [1]; [3],84%
same,Population Normal (%),HEK-293T [1]; [3],91%
same,Population Pyknosed Nuclei (%),HEK-293T [1]; [3],28%
same,Population Tubulin-Different-Phenotype (%),HEK-293T [1]; [3],15%
same,Total Cell Count,HEK-293T [1]; [3],623
same,Population Apoptotic (%),HEK-293T [1]; [4],7%
same,Population Fragmented Nuclei (%),HEK-293T [1]; [4],6%
same,Population Healthy Nuclei (%),HEK-293T [1]; [4],69%
same,Population Hoechst High Intensity Objects (%),HEK-293T [1]; [4],2%
same,Population Membrane Permeable-Phenotype (%),HEK-293T [1]; [4],3%
same,Population Mitochondria Different-Phenotype (%),HEK-293T [1]; [4],12%
same,Population Mitotic Cells (%),HEK-293T [1]; [4],92%
same,Population Normal (%),HEK-293T [1]; [4],97%
same,Population Pyknosed Nuclei (%),HEK-293T [1]; [4],24%
same,Population Tubulin-Different-Phenotype (%),HEK-293T [1]; [4],25%
same,Total Cell Count,HEK-293T [1]; [4],1239
same,Population Apoptotic (%),HEK-293T [1]; [5],33% and 93%
same,Population Fragmented Nuclei (%),HEK-293T [1]; [5],22% and 19%
same,Population Healthy Nuclei (%),HEK-293T [1]; [5],37% and 22%
same,Population Hoechst High Intensity Objects (%),HEK-293T [1]; [5],20% and 23%
same,Population Normal (%),HEK-293T [1]; [5],79% and 76%
same,Population Pyknosed Nuclei (%),HEK-293T [1]; [5],39% and 58%
same,Population Tubulin-Different-Phenotype (%),HEK-293T [1]; [5],82% and 100%
same,Population Healthy Nuclei (%),HEK-293T [1]; [6],28% and 73%
same,Population Hoechst High Intensity Objects (%),HEK-293T [1]; [6],4%
same,Population Membrane Permeable-Phenotype (%),HEK-293T [1]; [6],13% and 21%
same,Population Mitochondria Different-Phenotype (%),HEK-293T [1]; [6],86% and 42%
same,Population Mitotic Cells (%),HEK-293T [1]; [6],32% and 82%
same,Population Normal (%),HEK-293T [1]; [6],95%
same,Population Pyknosed Nuclei (%),HEK-293T [1]; [6],62% and 24%
same,Population Tubulin-Different-Phenotype (%),HEK-293T [1]; [6],94% and 98%
same,Population Apoptotic (%),HEK-293T [1]; [7],10%
same,Population Fragmented Nuclei (%),HEK-293T [1]; [7],10%
same,Population Healthy Nuclei (%),HEK-293T [1]; [7],65%
same,Population Hoechst High Intensity Objects (%),HEK-293T [1]; [7],7%
same,Population Membrane Permeable-Phenotype (%),HEK-293T [1]; [7],6%
same,Population Mitochondria Different-Phenotype (%),HEK-293T [1]; [7],11%
same,Population Mitotic Cells (%),HEK-293T [1]; [7],90%
same,Population Normal (%),HEK-293T [1]; [7],92%
same,Population Pyknosed Nuclei (%),HEK-293T [1]; [7],24%
same,Population Tubulin-Different-Phenotype (%),HEK-293T [1]; [7],23%
same,Total Cell Count,HEK-293T [1]; [7],668
same,Population Apoptotic (%),HEK-293T [1]; [8],12%
same,Population Fragmented Nuclei (%),HEK-293T [1]; [8],13%
same,Population Healthy Nuclei (%),HEK-293T [1]; [8],77%
same,Population Hoechst High Intensity Objects (%),HEK-293T [1]; [8],4%
same,Population Membrane Permeable-Phenotype (%),HEK-293T [1]; [8],4%
same,Population Mitochondria Different-Phenotype (%),HEK-293T [1]; [8],8%
same,Population Mitotic Cells (%),HEK-293T [1]; [8],87%
same,Population Normal (%),HEK-293T [1]; [8],95%
same,Population Pyknosed Nuclei (%),HEK-293T [1]; [8],8%
same,Population Tubulin-Different-Phenotype (%),HEK-293T [1]; [8],28%
same,Total Cell Count,HEK-293T [1]; [8],1632
same,Population Apoptotic (%),HEK-293T [1]; [9],92% and 41%
same,Population Fragmented Nuclei (%),HEK-293T [1]; [9],19%
same,Population Healthy Nuclei (%),HEK-293T [1]; [9],33% and 54%
same,Population Hoechst High Intensity Objects (%),HEK-293T [1]; [9],22% and 18%
same,Population Membrane Permeable-Phenotype (%),HEK-293T [1]; [9],0% and 19%
same,Population Mitochondria Different-Phenotype (%),HEK-293T [1]; [9],100% and 41%
same,Population Normal (%),HEK-293T [1]; [9],77% and 81%
same,Population Pyknosed Nuclei (%),HEK-293T [1]; [9],47% and 26%
same,Population Tubulin-Different-Phenotype (%),HEK-293T [1]; [9],91%
same,Population Fragmented Nuclei (%),HEK-293T [1]; [10],8% and 4%
same,Population Healthy Nuclei (%),HEK-293T [1]; [10],39% and 72%
same,Population Hoechst High Intensity Objects (%),HEK-293T [1]; [10],4% and 7%
same,Population Mitochondria Different-Phenotype (%),HEK-293T [1]; [10],94% and 40%
same,Population Normal (%),HEK-293T [1]; [10],95% and 92%
same,Population Pyknosed Nuclei (%),HEK-293T [1]; [10],51% and 22%
same,Population Tubulin-Different-Phenotype (%),HEK-293T [1]; [10],96% and 98%
same,Population Apoptotic (%),HEK-293T [1]; [11],87%
same,Population Fragmented Nuclei (%),HEK-293T [1]; [11],23%
same,Population Healthy Nuclei (%),HEK-293T [1]; [11],46%
same,Population Hoechst High Intensity Objects (%),HEK-293T [1]; [11],30%
same,Population Membrane Permeable-Phenotype (%),HEK-293T [1]; [11],3%
same,Population Mitochondria Different-Phenotype (%),HEK-293T [1]; [11],100%
same,Population Mitotic Cells (%),HEK-293T [1]; [11],12%
same,Population Normal (%),HEK-293T [1]; [11],69%
same,Population Pyknosed Nuclei (%),HEK-293T [1]; [11],29%
same,Population Tubulin-Different-Phenotype (%),HEK-293T [1]; [11],88%
same,Total Cell Count,HEK-293T [1]; [11],156
same,Population Apoptotic (%),HEK-293T [1]; [12],75%
same,Population Fragmented Nuclei (%),HEK-293T [1]; [12],10%
same,Population Healthy Nuclei (%),HEK-293T [1]; [12],53%
same,Population Hoechst High Intensity Objects (%),HEK-293T [1]; [12],15%
same,Population Membrane Permeable-Phenotype (%),HEK-293T [1]; [12],9%
same,Population Mitochondria Different-Phenotype (%),HEK-293T [1]; [12],86%
same,Population Mitotic Cells (%),HEK-293T [1]; [12],24%
same,Population Normal (%),HEK-293T [1]; [12],84%
same,Population Pyknosed Nuclei (%),HEK-293T [1]; [12],35%
same,Population Tubulin-Different-Phenotype (%),HEK-293T [1]; [12],97%
same,Total Cell Count,HEK-293T [1]; [12],164
same,Growth Rate,Fibroblast; [13],0
same,Growth Rate,"Fibroblast; 0 h, replicate number 2, timepoint 0 hours",1
same,Growth Rate,"Fibroblast; 6 h, replicate number 1, timepoint 6 hours",0
same,Growth Rate,Fibroblast; [14],0
same,Growth Rate,Fibroblast; [15],0
same,Growth Rate,Fibroblast; [16],0
same,Growth Rate,HEK-293T [2]; [13],0
same,Growth Rate,"HEK-293T [2]; 6 h, replicate number 2, timepoint 6 hours",0
same,Growth Rate,HEK-293T [2]; [14],0
same,Growth Rate,HEK-293T [2]; [15],0
same,Growth Rate,HEK-293T [2]; [16],0
